Assay results published in paper PMC7941214 (Journal of medicinal chemistry, 2019).
Several values for one entry are separate records, joined by “and”; a condition that tells them apart may be missing. Equal values may be shown once.

Assays:
E. cloacae NCTC 13405 = test: Broth microdilution MIC/MBC, E. cloacae; format: cell-based, Enterobacter cloacae; conditions: for MIC E. cloacae NCTC 13405: value before the parentheses, two values = two repeats; for MBC E. cloacae NCTC 13405: value in parentheses
How it was run: (§1)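 CLSI broth microdilution in cation-adjusted Mueller–Hinton broth. Log-phase cultures were diluted to 7.5 × 10^5 CFU/mL, then mixed 1:1 with 2-fold serial dilutions of gold complexes from DMSO or water stocks, in triplicate, and held 37 °C, 18 h, static. MIC: lowest concentration giving >90% inhibition by OD600 against medium-only and bacteria-only wells. […] E. coli ATCC 25922 quality control was checked each run with ciprofloxacin and […].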

P. aeruginosa NCTC 13437 = test: Broth microdilution MIC/MBC, P. aeruginosa; format: cell-based, Pseudomonas aeruginosa; conditions: for MIC P. aeruginosa NCTC 13437: value before the parentheses, two values = two repeats; for MBC P. aeruginosa NCTC 13437: value in parentheses
How it was run: as §1

[1] = tested on: K. pneumoniae ATCC 700603; test: Broth microdilution MIC/MBC, K. pneumoniae; format: cell-based, Klebsiella pneumoniae; conditions: for MIC K. pneumoniae ATCC 700603: value before the parentheses, two values = two repeats; for MBC K. pneumoniae ATCC 700603: value in parentheses
How it was run: as §1

E. coli ATCC 25922 = test: Broth microdilution MIC/MBC, E. coli; format: cell-based, Escherichia coli; conditions: for MIC E. coli ATCC 25922: value before the parentheses, two values = two repeats; for MBC E. coli ATCC 25922: value in parentheses
How it was run: as §1

Log P determination = conditions: n-octanol/water, Au by FAAS
S. aureus JE2 (USA300) = test: Broth microdilution MIC/MBC, S. aureus; format: cell-based, Staphylococcus aureus; conditions: for MIC S. aureus JE2 (USA300): value before the parentheses, two values = two repeats; for MBC S. aureus JE2 (USA300): value in parentheses
How it was run: as §1

E. faecium ATCC 700221 = test: Broth microdilution MIC/MBC, E. faecium; format: cell-based, Enterococcus faecium; conditions: for MBC E. faecium ATCC 700221: value in parentheses; for MIC E. faecium ATCC 700221: value before the parentheses, two values = two repeats
How it was run: as §1

A. baumannii NCTC 13420 = test: Broth microdilution MIC/MBC, A. baumannii; format: cell-based, Acinetobacter baumannii; conditions: for MIC A. baumannii NCTC 13420: value before the parentheses, two values = two repeats; for MBC A. baumannii NCTC 13420: value in parentheses

SMILES | MIC E. cloacae NCTC 13405 (E. cloacae NCTC 13405) | MIC P. aeruginosa NCTC 13437 (P. aeruginosa NCTC 13437) | MIC K. pneumoniae ATCC 700603 [1] | MIC E. coli ATCC 25922 (E. coli ATCC 25922) | log P (Log P determination) | MIC S. aureus JE2 (USA300) (S. aureus JE2 (USA300)) | MBC S. aureus JE2 (USA300) (S. aureus JE2 (USA300)) | MBC E. faecium ATCC 700221 (E. faecium ATCC 700221) | MIC A. baumannii NCTC 13420 (A. baumannii NCTC 13420) | MIC E. faecium ATCC 700221 (E. faecium ATCC 700221) | MBC A. baumannii NCTC 13420 (A. baumannii NCTC 13420) | MBC E. cloacae NCTC 13405 (E. cloacae NCTC 13405) | MBC K. pneumoniae ATCC 700603 [1] | MBC E. coli ATCC 25922 (E. coli ATCC 25922) | MBC P. aeruginosa NCTC 13437 (P. aeruginosa NCTC 13437) | MIC S. aureus (S. aureus JE2 (USA300)) | fold enhancement of activity over auranofin, E. cloacae (E. cloacae NCTC 13405; vs auranofin)
CC(=O)OCC1O[C@@H]([S][Au-][P+](c2ccc(F)cc2)(c2ccc(F)cc2)c2ccc(F)cc2)C(OC(C)=O)[C@@H](OC(C)=O)[C@@H]1OC(C)=O (stereo partly drawn) [Compound 35, (2,3,4,6-Tetra-O-acety/-1-thio-β-D-glucopyranosato)(tris(4-fluorophenyl)phosphine) Gold(I)] | >292 µM | >292 µM | >292 µM | >292 µM | >3.04 | 1 µM | 2 µM | 5 µM | >292 µM |  |  |  |  |  |  |  | 
CC(=O)OCC1O[C@@H]([S][Au-][P+](c2ccccc2)(c2ccccc2)c2ccccc2)C(OC(C)=O)[C@@H](OC(C)=O)[C@@H]1OC(C)=O (stereo partly drawn) [Compound 33, (2,3,4,6-Tetra-O-acetyl-1-thio-β-D-glucopyranosato)-(triphenylphosphine) Gold(I)] | >311 µM | >311 µM | >311 µM | >311 µM | >3.87 | 1 µM and 2 µM | 2 µM | 5 µM | >311 µM | 5 µM |  |  |  |  |  |  | 
[Cl][Au].c1ccc(P(c2ccccc2)c2ccccc2)cc1 [Compound 27, (Triphenylphosphine)gold Chloride] | >518 µM | >518 µM | >518 µM | >518 µM | >3.94 | 1 µM and 2 µM | 4 µM | 4 µM |  | 4 µM | 518 µM |  |  |  |  |  | 
C[PH](C)(C)[Au][S]C1OC(CO)C(O)C(O)C1O [Compound 37, (1-Thio-β-D-glucopyranosato)(trimethylphosphine) Gold(I)] |  | >547 µM | 34 µM | 9 µM | −1.63 | 0.3 µM and 0.5 µM | 1 µM | 0.5 µM |  | 0.3 µM and 0.5 µM | 17 µM | 17 µM | 34 µM | 9 µM |  |  | 
CC[PH](CC)(CC)[Au][S]C1OC(CO)C(OC2OC(CO)C(O)C(O)C2O)C(O)C1O (stereo not shown) [Compound 14] | 190 µM | 381 µM | >381 µM | 12 µM | −1.69 |  | 0.09 µM | 0.4 µM | 24 µM |  | 24 µM | 190 µM |  | 12 µM | 381 µM |  | 
CC(=O)OCC1O[C@@H]([S][Au-][P+](c2ccc(C(F)(F)F)cc2)(c2ccc(C(F)(F)F)cc2)c2ccc(C(F)(F)F)cc2)C(OC(C)=O)[C@@H](OC(C)=O)[C@@H]1OC(C)=O (stereo partly drawn) [Compound 36, (2,3,4,6-Tetra-O-acetyl-1-thio-β-D-glucopyranosato)(tris(4-(trifluoromethyl)phenylphosphine)) Gold(I)] | >249 µM | >249 µM | >249 µM | >249 µM | >3.55 | 4 µM | 8 µM | 62 µM | >249 µM | 31 µM |  |  |  |  |  |  | 
CC[P+](CC)(CC)[Au-][S]CC(F)(F)F [Compound 23, (2,2,2-Trifluoroethanethiolato)(triethylphosphine) Gold(I)] | 37 µM | 149 µM | 149 µM | 74 µM | 2.08 | 0.009 µM | 0.1 µM | 1 µM | 37 µM and 74 µM | 0.6 µM | 149 µM | 149 µM | 149 µM | 74 µM | 149 µM | in the nanomolar range | 
CC[PH](CC)(CC)[Au][S]C1OC(CO)C(O)C(O)C1O [Compound 10, (1-Thio-β-D-galatopyranosato)(triethylphosphine) Gold(I)] | 63 µM | 251 µM | 251 µM | 16 µM | −0.73 | 0.02 µM | 0.1 µM | 0.5 µM | 31 µM | 0.1 µM and 0.2 µM | 31 µM | 63 µM | 251 µM | 16 µM | 251 µM |  | 3
COc1ccc([P+]([Au-][Cl])(c2ccc(OC)cc2)c2ccc(OC)cc2)cc1 [Compound 28, (Tris(4-methoxyphenyl)phosphine)gold Chloride] | >438 µM | >438 µM | >438 µM | >438 µM | >4.09 | 2 µM | 3 µM | 3 µM | >438 µM | 3 µM |  |  |  |  |  |  | 
CP(C)C.[Cl][Au] [Compound 24, (Trimethylphosphine)gold Chloride] | 3 µM | 52 µM | 7 µM and 13 µM | 7 µM | 0.16 | 0.1 µM and 0.2 µM | 1.6 µM | 3 µM | 7 µM and 13 µM | 0.4 µM | 13 µM | 3 µM | 13 µM | 7 µM | 52 µM |  | 
COc1ccc([P+]([Au-][S][C@@H]2OC(COC(C)=O)[C@@H](OC(C)=O)[C@H](OC(C)=O)C2OC(C)=O)(c2ccc(OC)cc2)c2ccc(OC)cc2)cc1 (stereo partly drawn) [Compound 34, (2,3,4,6-Tetra-O-acetyl-1-thio-β-D-glucopyranosato)(tris(4-methoxyphenyl)phosphine) Gold(I)] | >281 µM | >281 µM | >281 µM | >281 µM | >3.03 | 1 µM | 2 µM | 4 µM | >281 µM | 2 µM and 4 µM |  |  |  |  |  |  | 
